Test results published in ChEMBL document CHEMBL4616681, “Discovery of 3-Pyridyl Isoindolin-1-one Derivatives as Potent, Selective, and Orally Active Aldosterone Synthase (CYP11B2) Inhibitors” (J Med Chem, 2020).
≈ marks a conversion by molar mass, not a printed value.

Tests used:
[1] = molecular target: T1, Cytochrome P450 11B2, mitochondrial (Homo sapiens, UniProt P19099); test: Inhibition of human CYP11B2 expressed in human renal leiomyoblastoma cells harboring FDXR/FDX using 1-deoxycorticosterone as substrate by HTRF assay; type: cell-based
T1 sequence (P19099 whole entry): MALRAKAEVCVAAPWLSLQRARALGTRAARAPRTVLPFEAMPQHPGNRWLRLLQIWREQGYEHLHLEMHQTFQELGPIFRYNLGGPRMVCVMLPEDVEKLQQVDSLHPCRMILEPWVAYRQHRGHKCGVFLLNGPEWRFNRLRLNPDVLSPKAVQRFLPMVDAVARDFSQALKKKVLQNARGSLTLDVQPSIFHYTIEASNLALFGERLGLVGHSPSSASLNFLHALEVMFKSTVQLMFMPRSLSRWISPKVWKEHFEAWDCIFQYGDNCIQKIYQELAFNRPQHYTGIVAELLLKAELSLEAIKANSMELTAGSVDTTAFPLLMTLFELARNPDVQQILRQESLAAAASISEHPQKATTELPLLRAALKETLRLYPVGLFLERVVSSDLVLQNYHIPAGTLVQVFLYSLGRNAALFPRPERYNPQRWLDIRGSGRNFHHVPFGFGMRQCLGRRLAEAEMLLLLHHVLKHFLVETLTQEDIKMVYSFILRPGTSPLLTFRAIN
Outline: (§1)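 Cells with endogenous FDXR/FDX and no detectable CYP11B activity, stably transfected (CMV promoter, neomycin selection, G-418 400 µg/mL) with CYP11B1 or CYP11B2 of the named species. Assayed in DMEM/F12 with 2.5% charcoal-treated FCS. Substrate 1 µM 11-deoxycorticosterone (B2) or 11-deoxycortisol (B1), 16 hr. Aldosterone or cortisol in supernatant measured by HTRF. IC50 from 4-parameter MMF fit; selectivity factor is the B1/B2 IC50 ratio.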

[2] = molecular target: T2, Cytochrome P450 11B1, mitochondrial (Homo sapiens, UniProt P15538); test: Inhibition of human CYP11B1 expressed in human renal leiomyoblastoma cells harboring FDXR/FDX using 1-deoxycortisol as substrate by HTRF assay; type: ADME, cell-based; outline: as §1
T2 sequence (P15538 whole entry): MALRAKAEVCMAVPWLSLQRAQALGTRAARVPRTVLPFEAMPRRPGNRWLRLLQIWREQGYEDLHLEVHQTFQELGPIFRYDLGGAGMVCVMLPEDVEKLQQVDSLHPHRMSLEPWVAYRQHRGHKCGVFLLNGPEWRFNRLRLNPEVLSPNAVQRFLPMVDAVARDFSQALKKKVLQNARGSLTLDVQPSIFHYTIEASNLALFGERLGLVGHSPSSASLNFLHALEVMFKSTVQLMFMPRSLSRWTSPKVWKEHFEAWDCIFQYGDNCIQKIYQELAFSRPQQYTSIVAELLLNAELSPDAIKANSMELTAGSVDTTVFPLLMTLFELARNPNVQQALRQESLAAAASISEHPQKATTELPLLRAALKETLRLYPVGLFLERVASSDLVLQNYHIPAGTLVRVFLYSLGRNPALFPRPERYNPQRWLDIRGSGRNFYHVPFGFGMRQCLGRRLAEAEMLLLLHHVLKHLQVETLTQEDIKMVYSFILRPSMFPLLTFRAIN

[3] = Selectivity ratio of IC50 for human CYP11B1 expressed in human renal leiomyoblastoma cells harboring FDXR/FDX to IC50 for human CYP11B2 expressed in human renal leiomyoblastoma cells harboring FDXR/FDX; type: cell-based; outline: as §1
[4] = Intrinsic clearance in human liver microsomes preincubated for 10 mins followed by NADPH regenerating system addition and measured up to 30 mins by LC/MS-MS analysis; type: ADME, Microsome; details: read-out: CLH
Outline: (§2)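 Liver microsomes at 0.5 mg protein/mL in 100 mM potassium phosphate, pH 7.4. Compound preincubated 10 min at 37 °C. Intrinsic clearance scaled using the well-stirred liver model.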

[5] = Intrinsic clearance in mouse liver microsomes preincubated for 10 mins followed by NADPH regenerating system addition and measured up to 30 mins by LC/MS-MS analysis; type: ADME, Microsome; outline: as §2
[6] = Octanol-water distribution coefficient, log D of the compound by carrier-mediated distribution system; type: physicochemical
[7] = Permeability of the compound measured at 18 hrs by PAMPA; type: ADME; details: read-out: permeability
Outline: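 PAMPA sandwich format. Donor: compound diluted to 150 μM (DMSO <2%) in 0.05 M MOPSO pH 6.5 with 0.5% glycocholic acid. Acceptor: 0.05 M MOPSO pH 6.5. Membrane of 10% egg lecithin with 0.5% cholesterol in dodecane. Donor measured at start; acceptor and donor measured at ~18 hr.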

[8] = Solubility of the compound in phosphate buffer at pH 6.5 shaken for 2 hrs followed by overnight incubation; type: physicochemical
Outline: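 Lyophilisation solubility assay run in duplicate from 10 mM DMSO stock. DMSO evaporated and residue redissolved in 0.05 M phosphate, pH 6.5. Stirred 1 hr, shaken 2 hr, left overnight, then filtered. Filtrate and a 1/10 dilution analysed by HPLC-UV against a four-point calibration.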

[9] = Inhibition of cynomolgus monkey CYP11B2 expressed in human G401 cells using 1-deoxycorticosterone as substrate by HTRF assay; type: cell-based, Macaca fascicularis; details: g-401; outline: as §1
[10] = Selectivity ratio of IC50 for cynomolgus monkey CYP11B1 expressed in human G401 cells to IC50 for cynomolgus monkey CYP11B2 expressed in human G401 cells; type: cell-based; outline: as §1
[11] = Intrinsic clearance in rat liver microsomes preincubated for 10 mins followed by NADPH regenerating system addition and measured up to 30 mins by LC/MS-MS analysis; type: ADME, Microsome; outline: as §2
[12] = Plasma clearance in Wister-Han rat at 1 mg/kg, iv administered as single dose by LC/MS-MS analysis; type: ADME, organism-based; details: Wistar-Han
Outline: (§3)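 Male Wistar-Han rats, single dose. IV 1 mg/kg, compound at 0.5 mg/mL in NMP:saline 30/70 (v/v). Oral 3 mg/kg, 0.25 mg/mL in 2% Klucel with 0.1% Polysorbate 80. Three rats per time point. Heparinized blood taken at eight (iv) or seven (po) time points, plasma stored at -20 °C. Plasma levels by LC/MS-MS. Non-compartmental analysis.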

[13] = AUC (0 to infinity) in Wister-Han rat at 3 mg/kg, po administered as single dose by LC/MS-MS analysis; type: ADME, organism-based; parameters: dose 3 mg/kg, route oral, time infinity; details: Wistar-Han, in vivo; outline: as §3
[14] = Oral bioavailability in Wister-Han rat at 3 mg/kg administered as single dose by LC/MS-MS analysis; type: ADME, organism-based; details: Wistar-Han, in vivo; outline: as §3
[15] = molecular target: Cytochrome P450 3A4 (Homo sapiens, UniProt P08684); test: Inhibition of CYP3A4 (unknown origin); type: ADME
Cytochrome P450 3A4, sequence (P08684 whole entry): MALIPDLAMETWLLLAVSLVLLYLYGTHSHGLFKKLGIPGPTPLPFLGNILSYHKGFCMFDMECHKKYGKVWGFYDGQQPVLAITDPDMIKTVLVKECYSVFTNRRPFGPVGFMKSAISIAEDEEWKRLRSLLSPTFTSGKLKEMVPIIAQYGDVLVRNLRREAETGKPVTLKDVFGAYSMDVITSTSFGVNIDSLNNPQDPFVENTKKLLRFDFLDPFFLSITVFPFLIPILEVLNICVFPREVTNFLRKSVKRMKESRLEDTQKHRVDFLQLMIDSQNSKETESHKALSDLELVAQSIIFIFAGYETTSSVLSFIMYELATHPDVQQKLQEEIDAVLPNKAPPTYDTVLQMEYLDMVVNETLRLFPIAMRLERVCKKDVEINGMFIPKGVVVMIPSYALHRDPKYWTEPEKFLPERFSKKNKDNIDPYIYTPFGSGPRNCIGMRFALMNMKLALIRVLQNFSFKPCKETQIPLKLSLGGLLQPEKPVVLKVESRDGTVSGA

[16] = molecular target: Cytochrome P450 2D6 (Homo sapiens, UniProt P10635); test: Inhibition of CYP2D6 (unknown origin); type: ADME
Cytochrome P450 2D6, sequence (P10635 whole entry): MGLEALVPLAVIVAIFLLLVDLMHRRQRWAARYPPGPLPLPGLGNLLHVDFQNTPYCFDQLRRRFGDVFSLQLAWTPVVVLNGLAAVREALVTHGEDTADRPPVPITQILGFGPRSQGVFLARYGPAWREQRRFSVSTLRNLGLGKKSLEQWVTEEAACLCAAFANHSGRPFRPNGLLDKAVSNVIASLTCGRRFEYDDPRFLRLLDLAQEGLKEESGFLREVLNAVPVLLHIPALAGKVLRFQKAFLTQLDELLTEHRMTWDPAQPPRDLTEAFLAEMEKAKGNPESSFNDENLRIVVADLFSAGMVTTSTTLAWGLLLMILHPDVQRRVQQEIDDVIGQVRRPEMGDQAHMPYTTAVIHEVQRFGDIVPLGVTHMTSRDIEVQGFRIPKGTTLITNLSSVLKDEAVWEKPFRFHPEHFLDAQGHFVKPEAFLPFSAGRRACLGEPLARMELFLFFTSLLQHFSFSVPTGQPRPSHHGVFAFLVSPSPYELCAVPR

[17] = molecular target: Cytochrome P450 2C9 (Homo sapiens, UniProt P11712); test: Inhibition of CYP2C9 (unknown origin); type: ADME
Cytochrome P450 2C9, sequence (P11712 whole entry): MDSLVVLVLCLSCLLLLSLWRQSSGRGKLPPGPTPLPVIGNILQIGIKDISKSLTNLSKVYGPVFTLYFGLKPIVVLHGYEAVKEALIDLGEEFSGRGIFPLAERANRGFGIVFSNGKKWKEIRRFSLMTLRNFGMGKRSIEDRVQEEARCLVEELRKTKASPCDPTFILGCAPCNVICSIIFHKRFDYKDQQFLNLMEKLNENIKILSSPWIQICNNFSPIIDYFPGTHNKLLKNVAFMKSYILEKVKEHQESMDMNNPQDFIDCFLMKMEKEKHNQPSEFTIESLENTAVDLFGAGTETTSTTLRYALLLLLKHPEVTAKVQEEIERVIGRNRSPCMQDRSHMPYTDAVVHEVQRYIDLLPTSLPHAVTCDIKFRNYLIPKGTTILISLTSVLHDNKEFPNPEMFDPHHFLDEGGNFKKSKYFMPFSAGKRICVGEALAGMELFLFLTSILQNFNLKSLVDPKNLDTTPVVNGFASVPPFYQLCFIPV

Row | SMILES | IC50 [1] [nM] | IC50 [2] [nM] | Ratio IC50 [3] | predicted hepatic clearance [4] [mL/min/kg] | predicted hepatic clearance (CLH) [5] [mL/min/kg] | logD [6] | Papp at 18 h [7] [×10⁻⁶ cm/s] | solubility at 2 h [8] [µg/mL] | IC50 [9] [nM] | Ratio IC50 [10] | predicted hepatic clearance (CLH) [11] [mL/min/kg] | clearance [12] [mL/min/kg] | AUC(0-inf) [13] [ng·h/mL] | bioavailability [14] [%] | IC50 [15] [nM] | IC50 [16] [nM] | IC50 [17] [nM]
1 | N#Cc1ccc2c(c1)CN(c1cccnc1)C2=O | 232 | 15500 | 67 | 8.7 | 45.6 | 1.35 |  |  |  |  |  |  |  |  |  |  | 
2 | Cc1ccncc1C(=O)N1CC(Oc2cncc(N3C(=O)c4ccc(Cl)cc4C3(C)C)c2)C1 | 4 |  | 553 |  |  |  | 5.4 | 290 (≈ 626 µM) | 0.9 | 1770 | 10.4 | 15.8 | 1020 | 40 |  |  | 
3 | CC1Cc2cc(Cl)ccc2C(=O)N1c1cccnc1 (stereo unspecified) | 761 | > 10000 | > 13 |  |  |  |  |  |  |  |  |  |  |  | > 50000 | > 50000 | > 50000
4 | CC1(C)CN(c2cccnc2)C(=O)c2ccc(Cl)cc21 | 1540 | > 10000 | > 7 |  |  |  |  |  |  |  |  |  |  |  | > 50000 | > 50000 | > 50000
5 | CCC(=O)N[C@@H]1CCCc2c1cncc2N1Cc2cc(Cl)ccc2C1=O | 28 | 5210 | 186 | < 3.5 | < 20.2 | 2.14 | 3.63 | > 460 |  |  |  |  |  |  |  |  | 
6 | CCS(=O)(=O)N1CCC(c2cncc(N3C(=O)c4ccc(Cl)cc4C3(C)C)c2)CC1 | 3 |  | 106 |  |  |  | 4.01 | 39 (≈ 87.1 µM) | 0.4 | 430 | 35.1 | 29.7 | 1460 | 87 |  |  | 
7 | CC(=O)N[C@@H]1CCCc2c1cncc2N1CCc2cc(Cl)ccc2C1=O | 54 | 3920 | 73 | 4.3 |  |  |  |  |  |  | < 20.2 |  |  |  |  |  | 
8 | CC(=O)N1CCN(c2cncc(N3C(=O)c4ccc(Cl)cc4C3(C)C)c2)CC1 | 9 |  | 80 |  |  |  |  |  | 3 | 236 | 17.7 |  |  |  |  |  | 
